# Laboratory results from ChEMBL document CHEMBL1124331, “Mitomycin C analogues with a substituted hydrazine at position 7. Synthesis, spectral properties, and biological activity” (1989).
# Columns and labels:
# P388 [1] = experiment: Compound (25.6 mg/kg) was tested in vivo against P388 lymphocytic leukemia screen for Median survival time; type: functional, Mus musculus
# Method in brief: (§1)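 Murine P388 lymphocytic leukemia, tumour implanted ip and drug also given ip; testing at Bristol-Myers. Median survival time recorded at the optimal dose (mg/kg per dose) beside concurrently run mitomycin C control; %T/C = treated median survival/control median survival × 100.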
# P388 [2] = experiment: Minimum effective dose observed for the substrate; type: functional; settings: Mus musculus, read-out: MED
# Method in brief: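 Same ip P388 leukemia model with ip dosing; minimum effective dose taken as lowest mg/kg per dose giving %T/C ≥ 125, with concurrent mitomycin C values.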
# P388 [3] = experiment: Compound (6.4 mg/kg) was tested in vivo against P388 lymphocytic leukemia screen for Median survival time; type: functional, Mus musculus; method in brief: as §1
# P388 [4] = experiment: Compound (51.2 mg/kg) was tested in vivo against P388 lymphocytic leukemia screen for Median survival time; type: functional, Mus musculus; method in brief: as §1
Compound,T/C (P388 [1]) [%],minimal effective dose (P388 [2]) [mg/kg],T/C (P388 [3]) [%],T/C (P388 [4]) [%]
CCOC(=O)/N=N/c1c(C)c(O)c2c(c1O)[C@@H](COC(N)=O)[C@@]1(OC)[C@H]3N[C@H]3CN21,180,0.8,–,–
CO[C@@]12[C@H](COC(N)=O)c3c(O)c(/N=N/C(=O)OCC4c5ccccc5-c5ccccc54)c(C)c(O)c3N1C[C@@H]1N[C@@H]12,195,0.8,–,–
CO[C@@]12[C@H](COC(N)=O)c3c(O)c(/N=N/C(=O)c4cccnc4)c(C)c(O)c3N1C[C@@H]1N[C@@H]12,150,12.8,–,–
CO[C@@]12[C@H](COC(N)=O)c3c(O)c(/N=N/C(=O)c4ccccc4)c(C)c(O)c3N1C[C@@H]1N[C@@H]12,150,0.8,–,–
CO[C@@]12[C@H](COC(N)=O)c3c(O)c(/N=N/C(=O)OCc4ccccc4)c(C)c(O)c3N1C[C@@H]1N[C@@H]12,–,1.6,185,–
CO[C@@]12[C@H](COC(N)=O)c3c(O)c(/N=N/C(C)=O)c(C)c(O)c3N1C[C@@H]1N[C@@H]12,–,1.6,–,190
CO[C@@]12[C@H](COC(N)=O)c3c(O)c(/N=N/C(=O)OC(C)(C)C)c(C)c(O)c3N1C[C@@H]1N[C@@H]12,160,0.8,–,–
CO[C@@]12[C@H](COC(N)=O)c3c(O)c(/N=N/C(=O)c4cccs4)c(C)c(O)c3N1C[C@@H]1N[C@@H]12,–,0.8,140,–
